Reference: ChEMBL document CHEMBL4706621, “An attempt to chemically state the cross-talk between monomers of COX homodimers by double/hybrid inhibitors mofezolac-spacer-mofezolac and mofezolac-spacer-arachidonic acid” (Eur J Med Chem, 2021)

What was measured:
[1] = target: T1, Prostaglandin G/H synthase 1 (Ovis aries, UniProt P05979); assay: Inhibition of ovine COX-1 assessed as peroxidase activity using arachidonic acid as substrate by colorimetric method
T1 sequence (P05979 whole entry): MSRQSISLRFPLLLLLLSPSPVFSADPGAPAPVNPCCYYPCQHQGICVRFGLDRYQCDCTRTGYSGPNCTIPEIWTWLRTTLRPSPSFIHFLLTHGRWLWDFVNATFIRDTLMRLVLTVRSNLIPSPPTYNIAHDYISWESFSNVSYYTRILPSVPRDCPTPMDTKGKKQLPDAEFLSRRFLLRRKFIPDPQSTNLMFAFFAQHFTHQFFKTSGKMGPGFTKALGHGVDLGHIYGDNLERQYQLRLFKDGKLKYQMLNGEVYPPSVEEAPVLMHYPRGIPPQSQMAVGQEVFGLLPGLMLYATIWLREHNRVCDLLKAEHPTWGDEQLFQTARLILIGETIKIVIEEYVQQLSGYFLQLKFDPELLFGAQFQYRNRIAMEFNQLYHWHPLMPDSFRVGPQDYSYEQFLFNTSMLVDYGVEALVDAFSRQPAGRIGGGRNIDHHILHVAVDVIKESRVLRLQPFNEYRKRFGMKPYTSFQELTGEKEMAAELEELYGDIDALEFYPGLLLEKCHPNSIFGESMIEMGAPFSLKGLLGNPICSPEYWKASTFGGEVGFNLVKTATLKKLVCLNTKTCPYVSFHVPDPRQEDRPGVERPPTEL
Outline: (§1)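 Colorimetric COX inhibitor screening kit measuring cyclooxygenase peroxidase activity on arachidonic acid substrate, read as oxidized TMPD at 590 nm. Compound stocks are made in DMSO. IC50 is the mean of at least three independent measurements. Percent inhibition is taken at the highest final inhibitor concentration, 50 µM.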

[2] = target: T2, Prostaglandin G/H synthase 2 (Homo sapiens, UniProt P35354); assay: Inhibition of human COX-2 assessed as peroxidase activity using arachidonic acid as substrate by colorimetric method; outline: as §1
T2 sequence (P35354 whole entry): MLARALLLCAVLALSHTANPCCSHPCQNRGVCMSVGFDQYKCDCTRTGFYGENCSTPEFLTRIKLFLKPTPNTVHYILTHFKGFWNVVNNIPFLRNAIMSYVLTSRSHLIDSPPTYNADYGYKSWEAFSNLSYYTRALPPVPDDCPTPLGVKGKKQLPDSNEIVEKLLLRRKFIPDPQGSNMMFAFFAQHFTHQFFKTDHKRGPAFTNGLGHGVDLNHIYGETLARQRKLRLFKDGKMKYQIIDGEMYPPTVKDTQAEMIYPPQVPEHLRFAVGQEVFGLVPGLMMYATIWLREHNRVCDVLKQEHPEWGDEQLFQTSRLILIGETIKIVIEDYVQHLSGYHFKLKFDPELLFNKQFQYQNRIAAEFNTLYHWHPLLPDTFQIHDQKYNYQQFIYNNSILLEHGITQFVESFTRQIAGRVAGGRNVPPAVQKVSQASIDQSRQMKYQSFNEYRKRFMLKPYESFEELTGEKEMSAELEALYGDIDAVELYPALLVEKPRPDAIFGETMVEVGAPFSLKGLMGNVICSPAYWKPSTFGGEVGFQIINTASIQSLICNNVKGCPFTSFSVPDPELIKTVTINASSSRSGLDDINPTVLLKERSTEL

[3] = tested on: Plasma; assay: Anticoagulant activity in human plasma assessed as prothrombin time at 100 uM; format: functional
Outline: (§2)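 Human platelet-poor plasma from whole blood (n=3) by differential centrifugation, run on a coagulation analyzer. Compounds at 100 µM incubated with plasma 15 min at room temperature, then 2 min at 37 °C. For aPTT, cephalin is added for 2 min and clotting is started with 0.025 M CaCl2. For PT, PBS is added for 3 min and clotting is started with calcium thromboplastin. Clotting time is read in seconds at 37 °C. Negative control is 1% DMSO; positive control is 100 µM rivaroxaban.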

[4] = Genotoxicity in Salmonella typhimurium TA98 at 10 to 500 uM by AMES test; format: toxicity; conditions: salmonella enterica subsp. enterica serovar typhimurium, dose 10-500 µM
Outline: (§3)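 Ames reverse mutation to histidine prototrophy using S. typhimurium TA97, TA98, TA100 and TA102. Compounds are dissolved in DMSO and tested at 10, 100 and 500 µM.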

[5] = tested on: Vero; assay: Cytotoxicity against African green monkey Vero cells at 100 uM measured after 48 hrs by MTT assay relative to control; format: cell-based; conditions: chlorocebus sabaeus
Outline: (§4)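 Vero cells grown at 37 °C in 5% CO2 in medium with 10% inactivated FBS. Cells seeded at 3.2×10^4 per well and grown 24 h, then exposed to compounds for 48 h (n = 4). Control is DMEM with 10% FBS and 1% DMSO. MTT (2.5 mg/mL solution) is added for 3 h, formazan is dissolved in DMSO and absorbance is read at 570 nm. Viability is given as % of untreated cells, mean ± SD.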

[6] = tested on: Plasma; assay: Anticoagulant activity in human plasma assessed as activated partial thromboplastin time at 100 uM; format: functional; outline: as §2
[7] = Genotoxicity in Salmonella typhimurium TA100 at 10 to 500 uM by AMES test; format: toxicity; conditions: salmonella enterica subsp. enterica serovar typhimurium, dose 10-500 µM; outline: as §3
[8] = Mutagenicity in Escherichia coli PQ37 at 10 to 500 uM by SOS-chromotest; format: toxicity; conditions: dose 10-500 µM
Outline: (§5)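 SOS chromotest spot assay with E. coli PQ35 and PQ37. An overnight culture is diluted in LB and grown at 37 °C to 2×10^8 bacteria/mL. Then 0.1 mL is mixed in top agar and poured on M63 plates. 10 µL of compound in DMSO (10, 100 or 500 µM) is spotted centrally and plates are incubated overnight at 37 °C. A blue ring around the inhibition zone indicates genotoxicity. Run in triplicate with 4-NQO as positive control.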

[9] = target: T3, Prostaglandin G/H synthase 1 (Ovis aries) (UniProt P05979); assay: Inhibition of ovine COX-1 assessed as peroxidase activity using arachidonic acid as substrate at 50 uM by colorimetric method; outline: as §1
T3 sequence (whole entry): T1 sequence (P05979 whole entry)

[10] = Genotoxicity in Salmonella typhimurium TA97 at 10 to 500 uM by AMES test; format: toxicity; conditions: salmonella enterica subsp. enterica serovar typhimurium, dose 10-500 µM; outline: as §3
[11] = Hemolytic activity against human erythrocytes assessed as hemolysis incubated for 3 hrs by spectrophotometric analysis relative to control; format: ADME, cell-based, Erythrocyte; conditions: read-out: Activity
Outline: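 Citrated human blood (n=3) centrifuged at 2500 rpm for 15 min. The erythrocyte pellet is washed three times and resuspended in PBS pH 7.4. Compounds are incubated with the erythrocytes for 3 h at 37 °C. After centrifugation, released hemoglobin is read at 540 nm. Controls are 1% DMSO (negative) and 1% Triton X-100 (positive). Below 10% counts as non-hemolytic.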

[12] = tested on: Plasma; assay: Antiplatelet activity in human platelet-rich plasma assessed as inhibition of arachidonic acid-induced platelet aggregation by turbidimetric method; format: functional
Outline: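 Platelet-rich and platelet-poor plasma prepared from human whole blood (n=3) by differential centrifugation. Compounds pre-incubated in PRP for 2 min, then aggregation is induced with 500 µM arachidonic acid and followed turbidimetrically in an aggregometer. IC50 is determined from several concentrations, in triplicate. Acetylsalicylic acid is the positive control; 1% DMSO vehicle is the negative control.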

[13] = tested on: Vero; assay: Cytotoxicity against African green monkey Vero cells at 10 uM measured after 48 hrs by MTT assay relative to control; format: cell-based; conditions: chlorocebus sabaeus; outline: as §4
[14] = Mutagenicity in Escherichia coli PQ35 at 10 to 500 uM by SOS-chromotest; format: toxicity; conditions: dose 10-500 µM; outline: as §5
[15] = Genotoxicity in Salmonella typhimurium TA102 at 10 to 500 uM by AMES test; format: toxicity; conditions: salmonella enterica subsp. enterica serovar typhimurium, dose 10-500 µM; outline: as §3
[16] = Selectivity index, ratio of IC50 for human COX-2 to IC50 for ovine COX-1
Outline: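 Selectivity index is calculated as COX-2 IC50 divided by COX-1 IC50, each taken from the colorimetric TMPD peroxidase assay with arachidonic acid substrate.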

[17] = target: T4, Prostaglandin G/H synthase 2 (Homo sapiens) (UniProt P35354); assay: Inhibition of human COX-2 assessed as peroxidase activity using arachidonic acid as substrate at 50 uM by colorimetric method; outline: as §1
T4 sequence (whole entry): T2 sequence (P35354 whole entry)

| SMILES | IC50 [1] [nM] | IC50 [2] [nM] | PT [3] [s] | Activity [4] | Activity [5] [%] | APTT [6] [s] | Activity [7] | Activity [8] | inhibition [9] [%] | Activity [10] | hemolysis at 3 h [11] [%] | IC50 [12] [nM] | Activity [13] [%] | Activity [14] | Activity [15] | Ratio IC50 [16] | inhibition [17] [%] |
| --- | --- | --- | --- | --- | --- | --- | --- | --- | --- | --- | --- | --- | --- | --- | --- | --- | --- |
| COc1ccc(-c2noc(CC(=O)NCc3ccc(CNC(=O)Cc4onc(-c5ccc(OC)cc5)c4-c4ccc(OC)cc4)cc3)c2-c2ccc(OC)cc2)cc1 | > 50000 | > 50000 | – | – | – | – | – | – | – | – | – | – | – | – | – | – | – |
| COc1ccc(-c2noc(CC(=O)Nc3ccc(-c4ccc(NC(=O)Cc5onc(-c6ccc(OC)cc6)c5-c5ccc(OC)cc5)cc4)cc3)c2-c2ccc(OC)cc2)cc1 | 80 | > 50000 | 15.1 | Non-Toxic | 92 | 46.5 | Non-Toxic | Non-Toxic | 73 | Non-Toxic | 0 | 440 | 100 | Non-Toxic | Non-Toxic | > 625 | – |
| COc1ccc(-c2noc(CC(=O)Nc3ccc(NC(=O)Cc4onc(-c5ccc(OC)cc5)c4-c4ccc(OC)cc4)cc3)c2-c2ccc(OC)cc2)cc1 | 150 | > 50000 | 15.5 | Non-Toxic | 97 | 47.5 | Non-Toxic | Non-Toxic | 85 | Non-Toxic | 0 | 910 | 98 | Non-Toxic | Non-Toxic | > 333 | – |
| COc1ccc(-c2noc(CC(=O)Nc3ccc(N)cc3)c2-c2ccc(OC)cc2)cc1 | 24000 | 500 | – | – | – | – | – | – | 74 | – | – | – | – | – | – | 0.02 | 79 |
| CCCCC/C=C\C/C=C\C/C=C\C/C=C\CCCC(=O)Nc1ccc(NC(=O)Cc2onc(-c3ccc(OC)cc3)c2-c2ccc(OC)cc2)cc1 | 50 | > 50000 | 15.3 | – | 79 | 55.6 | – | – | 66 | – | 0 | 610 | 93 | – | – | – | – |
| CCCCC/C=C\C/C=C\C/C=C\C/C=C\CCCC(=O)NCCCCNC(=O)Cc1onc(-c2ccc(OC)cc2)c1-c1ccc(OC)cc1 | – | 800 | – | – | – | – | – | – | 57 | – | – | – | – | – | – | 0.05 | 61 |
| CCCCC/C=C\C/C=C\C/C=C\C/C=C\CCCC(=O)Nc1ccc(-c2ccc(NC(=O)Cc3onc(-c4ccc(OC)cc4)c3-c3ccc(OC)cc3)cc2)cc1 | 17000 | 90 | 14.6 | Non-Toxic | 84 | 48 | Non-Toxic | Non-Toxic | 50 | Non-Toxic | 0.14 | 760 | 94 | Non-Toxic | Non-Toxic | 0.005 | 60 |
| COc1ccc(-c2noc(CC(=O)O)c2-c2ccc(OC)cc2)cc1 [MOFEZOLAC] | – | – | 14.2 | Non-Toxic | 91 | 50.8 | Non-Toxic | Non-Toxic | – | Non-Toxic | 0 | 450 | 97 | Non-Toxic | Non-Toxic | – | – |
| COc1ccc(-c2noc(CC(=O)NCCNC(=O)Cc3onc(-c4ccc(OC)cc4)c3-c3ccc(OC)cc3)c2-c2ccc(OC)cc2)cc1 | 13 | 120 | – | – | – | – | – | – | 75 | – | – | – | – | – | – | 9 | 45 |
| COc1ccc(-c2noc(CC(=O)NCCCCCCCCCCCCNC(=O)Cc3onc(-c4ccc(OC)cc4)c3-c3ccc(OC)cc3)c2-c2ccc(OC)cc2)cc1 | 7100 | > 50000 | – | – | – | – | – | – | 40 | – | – | – | – | – | – | > 7 | – |
| COc1ccc(-c2noc(CC(=O)NCCCCNC(=O)Cc3onc(-c4ccc(OC)cc4)c3-c3ccc(OC)cc3)c2-c2ccc(OC)cc2)cc1 | 5500 | > 50000 | – | – | – | – | – | – | 74 | – | – | – | – | – | – | > 9 | – |
| COc1ccc(-c2noc(CC(=O)NCCCCN)c2-c2ccc(OC)cc2)cc1 | 950 | 3500 | – | – | – | – | – | – | 100 | – | – | – | – | – | – | 3.7 | 51 |
| CC(=O)Oc1ccccc1C(=O)O [ASPIRIN] | – | – | 14.6 | Non-Toxic | 95 | 50.3 | Non-Toxic | Non-Toxic | – | Non-Toxic | 0 | 1110 | 100 | Non-Toxic | Non-Toxic | – | – |
| COc1ccc(-c2noc(CC(=O)Nc3ccc(-c4ccc(N)cc4)cc3)c2-c2ccc(OC)cc2)cc1 | 75 | 300 | – | – | – | – | – | – | 85 | – | – | – | – | – | – | 4 | 71 |
| COc1ccc(-c2noc(CC(=O)NCCCCCCNC(=O)Cc3onc(-c4ccc(OC)cc4)c3-c3ccc(OC)cc3)c2-c2ccc(OC)cc2)cc1 | 9000 | > 50000 | – | – | – | – | – | – | 50 | – | – | – | – | – | – | > 5.5 | – |
